Calls of active or inactive are those of the source. No cut-off for these calls is given here.
Columns and labels:
Chlamydia pneumoniae [1] = assay: Antimicrobial activity against Chlamydia pneumoniae infected in HEp-2 cells; type: functional, organism-based
Summary of the method: (§1)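 HEp-2 cells were infected with C. pneumoniae (MOI 10, centrifuged at 800 x g for 1 h at room temperature) and washed. They were seeded at 5 x 10^4 cells/well and cultured 72 h with RU486 (0.02 to 2 µM; ethanol vehicle control). Freeze-thaw lysates were serially diluted 10-fold onto HEp-2 monolayers, spun, grown 72 h at 37°C with cycloheximide 1 µg/ml, and FITC anti-Chlamydia stained for IFU counts. Means of three experiments.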

Chlamydia pneumoniae [2] = assay: Antimicrobial activity against Chlamydia pneumoniae infected in HEp-2 cells assessed as growth inhibition at 2 uM pretreated for 1 hr before infection; type: functional, organism-based
Summary of the method: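 Before infecting HEp-2 cells, the bacteria were pretreated with 2 µM RU486 for 1 h or left untreated. Cells were then cultured with or without RU486 2 µM or cycloheximide 1 µg/ml. Infective progeny in 72 h lysates was assessed by IFU assay. Means ± SD of three experiments.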

Chlamydia pneumoniae [3] = assay: Antimicrobial activity against Chlamydia pneumoniae infected in HEp-2 cells at 2 uM after 72 hrs in presence of cycloheximide; type: functional, organism-based
Summary of the method: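 Infected HEp-2 cells were held 72 h with RU486 2 µM and/or cycloheximide 0.1 to 10 µg/ml, with untreated and ethanol controls. Infective progeny in cell lysates was counted by IFU assay on HEp-2 monolayers with FITC anti-Chlamydia antibody staining. Means ± SD of three experiments.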

[4] = Cmax in pregnant women at 800 mg, po; type: ADME, organism-based; parameters: dose 800 mg, route oral; conditions: female, human, in vivo
Chlamydia pneumoniae [5] = assay: Antimicrobial activity against Chlamydia pneumoniae infected in HEp-2 cells assessed as a reduction in 16S rRNA transcript at 2 uM after 24 hrs by RT-PCR in presence of cycloheximide; type: functional, organism-based
Summary of the method: (§2)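 Infected HEp-2 cells (5 x 10^5 cells/well) were treated with RU486 2 µM with or without cycloheximide 1 µg/ml. Total RNA was extracted at harvest. C. pneumoniae 16S rRNA was quantified by real-time RT-PCR (50 cycles, melt-curve check), and copies per reaction were taken from a standard curve of diluted C. pneumoniae DNA. Means ± SD, three experiments.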

Chlamydia pneumoniae [6] = assay: Antimicrobial activity against Chlamydia pneumoniae infected in HEp-2 cells assessed as a reduction in 16S rRNA transcript at 2 uM after 72 hrs by RT-PCR in presence of cycloheximide; type: functional, organism-based; summary of the method: as §2
[7] = Cytotoxicity against human Hep2 cells at 20 uM; type: cell-based; conditions: hep-2, 20 µM
Chlamydia pneumoniae [8] = assay: Antimicrobial activity against Chlamydia pneumoniae infected in HEp-2 cells assessed as a reduction in 16S rRNA transcript at 2 uM after 72 hrs by RT-PCR; type: functional, organism-based; summary of the method: as §2
Chlamydia pneumoniae [9] = assay: Antimicrobial activity against Chlamydia pneumoniae infected in HEp-2 cells assessed as inhibition of bacterial replication at 2 uM after 24 hrs; type: functional, organism-based
Summary of the method: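 Time course: infected HEp-2 cells (MOI 10, centrifugation-assisted) were incubated with or without 2 µM RU486 for up to 72 h. At each time point, infective progeny in freeze-thaw lysates was titrated on fresh HEp-2 monolayers by IFU assay (72 h with cycloheximide 1 µg/ml, FITC anti-Chlamydia staining). Means ± SD, three experiments.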

Chlamydia pneumoniae [10] = assay: Antimicrobial activity against Chlamydia pneumoniae infected in HEp-2 cells at 20 uM; type: functional, organism-based
Chlamydia pneumoniae [11] = assay: Antimicrobial activity against Chlamydia pneumoniae infected in HEp-2 cells at 2 uM after 72 hrs; type: functional, organism-based; summary of the method: as §1
[12] = Cytotoxicity against human Hep2 cells at >2 uM; type: cell-based; conditions: hep-2
Chlamydia pneumoniae [13] = assay: Antimicrobial activity against Chlamydia pneumoniae infected in HEp-2 cells 0.02 to 2 uM after 72 hrs; type: functional, organism-based; summary of the method: as §1
Chlamydia pneumoniae [14] = assay: Antimicrobial activity against Chlamydia pneumoniae infected in HEp-2 cells assessed as a reduction in 16S rRNA transcript at 2 uM after 24 hrs by RT-PCR; type: functional, organism-based; summary of the method: as §2

CC#C[C@]1(O)CC[C@H]2[C@@H]3CCC4=CC(=O)CCC4=C3[C@@H](c3ccc(N(C)C)cc3)C[C@@]21C [MIFEPRISTONE]
Activity (Chlamydia pneumoniae [1]): Active
Activity (Chlamydia pneumoniae [2]): inactive
Activity (Chlamydia pneumoniae [3]): Active
Cmax [4]: 2500 ng/mL
Activity (Chlamydia pneumoniae [5]): inactive
Activity (Chlamydia pneumoniae [6]): inactive
Activity [7]: Toxic
Activity (Chlamydia pneumoniae [8]): Active
inhibition (Chlamydia pneumoniae [9]): Active
Activity (Chlamydia pneumoniae [10]): Active
Activity (Chlamydia pneumoniae [11]): Active
Activity [12]: Toxic
Activity (Chlamydia pneumoniae [13]): Dose-dependent effect
Activity (Chlamydia pneumoniae [14]): Active
